esBAF inh: inhibitors of esBAF chromatin remodeling in mouse ES cells; Bmi1-luciferase knock-in reporter, 24 h; 100% = twice the neutral-well signal; reporter increase, % at 12.5 µM; hit rate 2% among 350,000; AID 602393; in the data active means activation above about 40%;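 further: 0% = median of the plate's neutral control wells and 100% = double that signal; a rise in the Bmi1 reporter signal indicates esBAF inhibition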
ERAP1 HTS inh: inhibitors of human ERAP1 aminopeptidase; hit rate 0.15% among 340,000; recombinant ERAP1, Leu-AMC fluorescence, 60 min; inhibition, % at 10.7 µM; AID 652197; Q9NZ08;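 active means mean replicate inhibition of at least 30%, or all replicates individually reaching that 30% level; inactive means mean below 30% and not every replicate reaching it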;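 further: 0% = neutral control wells and 100% = L-leucinethiol positive control wells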
Target sequence (Q9NZ08 whole entry, looked up): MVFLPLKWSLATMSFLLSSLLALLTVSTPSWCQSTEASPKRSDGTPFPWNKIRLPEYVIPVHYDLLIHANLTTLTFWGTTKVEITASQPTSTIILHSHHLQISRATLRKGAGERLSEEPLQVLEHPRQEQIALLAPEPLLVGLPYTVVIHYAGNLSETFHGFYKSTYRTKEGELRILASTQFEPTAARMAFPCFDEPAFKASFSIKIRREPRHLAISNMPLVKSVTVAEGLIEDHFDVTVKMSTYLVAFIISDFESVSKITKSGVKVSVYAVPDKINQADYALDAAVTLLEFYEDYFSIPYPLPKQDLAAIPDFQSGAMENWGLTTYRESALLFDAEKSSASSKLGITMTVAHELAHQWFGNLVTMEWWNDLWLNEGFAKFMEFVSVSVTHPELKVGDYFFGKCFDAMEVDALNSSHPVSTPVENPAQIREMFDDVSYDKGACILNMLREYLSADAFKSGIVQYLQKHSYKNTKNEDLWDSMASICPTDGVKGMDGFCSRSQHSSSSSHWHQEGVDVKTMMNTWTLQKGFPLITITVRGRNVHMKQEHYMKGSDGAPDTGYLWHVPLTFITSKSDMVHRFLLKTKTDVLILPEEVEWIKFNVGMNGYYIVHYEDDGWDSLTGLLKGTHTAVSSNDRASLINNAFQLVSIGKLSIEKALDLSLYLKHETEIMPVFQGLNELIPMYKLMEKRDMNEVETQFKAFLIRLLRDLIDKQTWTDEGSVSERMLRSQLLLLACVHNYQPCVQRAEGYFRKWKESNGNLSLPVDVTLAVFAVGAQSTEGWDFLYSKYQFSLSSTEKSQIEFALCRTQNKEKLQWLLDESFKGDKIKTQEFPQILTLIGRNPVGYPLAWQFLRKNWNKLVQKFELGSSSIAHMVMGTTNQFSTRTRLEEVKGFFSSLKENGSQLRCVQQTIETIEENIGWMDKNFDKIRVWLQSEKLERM
Cneo AK release: Cryptococcus neoformans lysis via adenylate kinase release | C. neoformans lysis, adenylate kinase release luminescence, 4 h; normalised: neutral wells 0, clomiphene wells 100 | lysis activity, % at 15 µM | hit rate 0.2% among 360,000 | AID 651654;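 active means mean lysis activity across replicates of at least 80%, whatever share of replicates individually reach that level; inactive means mean lysis activity below 80%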
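Assay system: log-phase C. neoformans yeast / Quantity: yeast cell density of 5 × 10^6 cells/mL / Medium: fresh YPD growth medium / Compound: single dose / Timing: static 4 h at 37 °C with compound, 1 h detection / Measured by: adenylate kinase release luminescence / Read-out: lysis from increased AK signal / Benchmarks: Clomiphene as positive lysis control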
MITF act: increases MITF-driven TRPM1 promoter luciferase signal; SK-MEL-5 TRPM1-promoter luciferase, 24 h; % of positive control, neutral wells = 0; activation, % at 12.5 µM; hit rate 0.75% among 300,000;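 active means mean activation of at least 80% with every replicate also reaching 80%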;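 further: 0% = neutral control wells and 100% = parthenolide positive control wells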
Wnt bcat act: activates Wnt/beta-catenin signaling in a reporter cell assay; AID 743398; hit rate 1.2% among 300,000; activator, plate reader; activation, % at 9.35 µM; in the data active means activation above about 30%, passing the limit was not always enough;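 further: 0% = neutral control wells and 100% = positive control wells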
Env fusion inh: inhibitors of HIV Env-mediated cell fusion. HeLa-JRFL Env/CEM21 cell fusion, luciferase. hit rate 1.1% among 360,000. inhibition, % at 12.3 µM;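 active means mean replicate inhibition score of at least 50 and every replicate individually at or above 50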;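 further: 0% = plate neutral controls and 100% = maraviroc near 300 nM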
The depositor's hits bear a star; ? = inconclusive; / = no result given; ! = a repeat was not active; [ ] = another dose, or the depositor's remark. This is a sample that favours compounds with a hit; in the whole collection about 3.5% have one here.

SMILES	esBAF inh	ERAP1 HTS inh	Cneo AK release	MITF act	Wnt bcat act	Env fusion inh
CNC[C@H]1OCCCC[C@@H](C)Oc2ccc(NC(=O)NC3CCCCC3)cc2C(=O)N([C@@H](C)CO)C[C@H]1C	0	/	/	/	/	-4[16.7 µM]
CCC(C)N(C(=O)COC(=O)c1nc2nc(C)cc(C)n2n1)C1CCS(=O)(=O)C1 (centres undefined)	-4	88*	0	-3	0	/
O=S(=O)(N[C@H]1CC[C@@H](CCn2cc(C3CC3)nn2)O[C@@H]1CO)c1ccc(F)cc1	-3	0	25	/	/	-12[16.7 µM]
Cc1cccc(NC(=O)Cc2c(F)cccc2Cl)n1	32	-1	0	/	14	-1
Oc1ccc(CNc2ccccc2F)c2cccnc12	1	/	3	-67	-3	114*!
CO[C@@H]1CN(C)C(=O)c2cc(NS(C)(=O)=O)ccc2OC[C@@H](C)N(C(=O)C2CCCCC2)C[C@@H]1C	-1	7	-1	/	/	/
CC(=O)Oc1ccccc1/C=C/c1ccc2ccccc2[n+]1C	65*	13	-5	75	4	-30
COc1ccccc1C(=O)Nc1cccc2cccnc12	64*	-2	-1	19	-1	-7
CCCCCCOC(=O)c1ccccc1NC(=O)/C=C/C(=O)O	36	/	-1	/	34*	-47
COc1ccc2oc(C(=O)Nc3ccc(C)cn3)c(C)c2c1	?	-1	3	76	38*	-88
O=C(Nc1ccon1)c1ccc(N2CCCCC2)c([N+](=O)[O-])c1	/	0	/	91*	29	-71
COc1cc(C2N=C(c3ccccc3)NO2)cc(Br)c1O (centres undefined)	11	/	-1	-7	/	/
CO[C@@H](CN(C)Cc1cc(F)ccc1F)[C@@H](C)CN([C@H](C)CO)S(=O)(=O)c1ccc(F)cc1	2	-6	102*	/	/	17[16.7 µM]
CCS(=O)(=O)c1ccc2oc(Nc3ccccc3Cl)nc2c1	?	0	-1	51	25	-50
CSc1cccc(NC(=O)/C=C/c2ccccc2)c1	62*	/	-10	/	28	-154
CCC(=O)N1C[C@@H](C)[C@H](OC)CN(C)C(=O)c2cc(NC(=O)Nc3ccccc3)ccc2OC[C@H]1C	0	0	1	/	/	-8[16.7 µM]
Cc1nn2c(N)c(-c3ccccc3)cnc2c1-c1ccccc1	50*	8	-4	/	-1	-199
COc1ccccc1N=c1oc2cc(O)ccc2cc1C(N)=O	14	/	-3	0	12	-57
O=C1c2ccccc2C(=O)C1c1ccc(O)cc1	59*	2	-5	59	?	-21
N#C[C@H]1[C@H](c2ccccc2-c2ccccc2)[C@@H](CO)N1C(=O)NC1CCCCC1	/	-3	/	/	/	/
CCNC(=O)C[C@@H]1CC[C@@H]2[C@@H](COc3ccc(NC(=O)Nc4cccc(OC)c4)cc3C(=O)N2C)O1	4	/	3	/	/	6[16.7 µM]
CN1c2ccc(-c3ccccc3F)cc2[C@@H]2[C@@H](CCN2S(=O)(=O)c2ccc(F)cc2)[C@@H]1CO	3	/	-1	/	/	/
CNC[C@@H]1OCCCC[C@@H](C)Oc2ccc(NS(=O)(=O)c3ccc(OC)cc3)cc2C(=O)N([C@H](C)CO)C[C@H]1C	10	2	5	/	/	-17[16.7 µM]
CN1C(=O)c2cc(NS(=O)(=O)c3cccc(F)c3)ccc2OC[C@H]2O[C@H](CC(=O)O)CC[C@H]21	-4	-2	97*	/	/	/
C[C@H](CO)N1C[C@H](C)[C@H](CN(C)C(=O)C2CC2)Oc2cc(-c3cccc(C#N)c3)ccc2S1(=O)=O	-3	0	-1	/	/	1[16.7 µM]
SMILES	esBAF inh	ERAP1 HTS inh	Cneo AK release	MITF act	Wnt bcat act	Env fusion inh
O=[N+]([O-])c1ccccc1NCCOc1ccccc1	/	/	/	65	67*	-326
CSc1ccc(C2NC(=O)c3ccccc3N2)cc1 (centres undefined)	65*	7	-3	/	23	-69
CN(C)C(=O)C[C@@H]1C=C[C@H](NC(=O)C2CCOCC2)[C@@H](CO)O1	/	2	/	/	/	/
Cc1ccc(NCc2nc3ccccc3n2C)cc1C	51*	-2	-1	/	13	-84
Nc1ccc2nc(Cc3ccccc3)[nH]c2c1	?	/	0	18	-1	8
O=C(c1ccco1)N(CCCN1CCOCC1)c1nc(-c2ccc(F)cc2)cs1	-5	0	-1	4	/	36
CCCCN1CC(=O)N2[C@H]3c4ccccc4OC[C@@H]3[C@H](c3ccccc3)[C@]2(C)C1=O	-4	/	1	-5	-9	83*
N#C[C@@H]1[C@@H](c2ccc(/C=C/c3ccccc3)cc2)[C@@H](CO)N1C(=O)C1CCCCC1	27	-2	-1	/	/	6[16.7 µM]
O=C(Cc1ccncc1)N1CC(=O)N2[C@H](CO)[C@H](c3ccc(C4=CCCC4)cc3)[C@@H]2C1	/	-1	/	/	/	/
O=C(N[C@@H]1CC[C@H](CCNS(=O)(=O)c2ccc(F)cc2)O[C@@H]1CO)C1CC1	1	1	-1	/	/	59*[16.7 µM]
COc1ccccc1NC(=O)/C=C\c1ccco1	54*	1	-2	31	9	-29
CCC1CCCCN1C(=O)CSc1nnc(-c2ccc(Cl)s2)o1 (centres undefined)	1	/	4	/	0	/
CC(C)C#Cc1ccc([C@@H]2[C@H](CO)N3CCCCN(C(=O)c4ccc5c(c4)OCO5)C[C@@H]23)cc1	/	4	111*	/	/	/
C/C(Cn1cnc([N+](=O)[O-])n1)=N\NC(=O)c1ccccc1	44*	/	11	/	10	-8
Cc1noc(C)c1NC(=O)Nc1ccc2c(c1)C(=O)N([C@H](C)CO)C[C@H](C)[C@H](CN(C)C(=O)Nc1ccc3c(c1)OCO3)OCCCC[C@H](C)O2	-1	0	1	/	/	15[16.7 µM]
CCN1C(=O)/C(=C/C=C2/Sc3ccccc3N2CCO)SC1=S	-8	-1	0	-13	32*	-5
CCC(=O)Nc1nc2cc(OC)ccc2s1	17	/	-6	/	59*	-247
Cc1sc2ncnc(SCC(=O)c3cccs3)c2c1C	60*	/	-1	34	38*	-99
O=C(Nc1ccc2c(c1)[C@H]1C[C@H](CC(=O)N3CCCCC3)O[C@H](CO)[C@H]1O2)NC1CCCC1	-4	-1	2	/	/	0[16.7 µM]
O=[N+]([O-])c1ccc(Nc2nccc(Cl)n2)cc1	/	/	-3	/	55*	5
